What was measured:
Mus musculus = assay: Antidepressant activity in ip dosed mouse assessed as prevention of reserpine-induced ptosis; type: functional
Method in brief: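 Mice dosed ip with test compound; reserpine given to induce ptosis (adapted Petersen et al. method). The percentage of mice with ptosis prevented was recorded. ED50 (mg/kg) derived by the Finney method.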

[1] = Acute toxicity in ip dosed albino mouse assessed as mortality measured for 5 days; type: organism-based; details: in vivo
Method in brief: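 Graded intraperitoneal doses, five animals per group; approximate LD50 estimated from mortality recorded over the 5 days after dosing.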

Rattus norvegicus = assay: Antidepressant activity in ip dosed rat assessed as prevention of tetrabenazine-induced ptosis; type: functional
Method in brief: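 Rats dosed ip; tetrabenazine used to induce ptosis (modified Giurgea et al. method). ED50 (mg/kg) derived by the Finney method from prevention of ptosis.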

Br.CCn1c2c(c3ccccc31)CCCC2(CC)CCN(C)C (centres undefined)
ED50 (Mus musculus): 0.7 mg/kg
LD50 at 120 h [1]: 175 mg/kg

CCn1c2c(c3cc(Cl)ccc31)CCCC2(C)CCN(C)C.Cl (centres undefined)
ED50 (Mus musculus): 0.19 mg/kg

CCc1cccc2c3c(n(CC)c12)C(C)(CCN(C)C)CCC3.O=C(O)/C=C/C(=O)O (centres undefined)
ED50 (Mus musculus): 19 mg/kg

CN(C)CCC1(C)CCCc2c1n(C)c1ccccc21.Cl (centres undefined)
ED50 (Mus musculus): 0.8 mg/kg
LD50 at 120 h [1]: 125 mg/kg

CCCn1c2c(c3ccccc31)CCCC2(C)CCN(C)C.Cl (centres undefined)
ED50 (Mus musculus): 0.4 mg/kg
LD50 at 120 h [1]: 125 mg/kg

CCn1c2c(c3ccccc31)CCCC2(C)CCN(C)C.Cl (centres undefined)
ED50 (Mus musculus): 0.12 mg/kg
LD50 at 120 h [1]: 125 mg/kg
ED50 (Rattus norvegicus): 3.3 mg/kg

CCn1c2c(c3ccccc31)CCCC2(C)CCNC.Cl (centres undefined)
ED50 (Mus musculus): 1.6 mg/kg
LD50 at 120 h [1]: 125 mg/kg

CN(C)CCC1CCCc2c1n(C)c1ccccc21.Cl (centres undefined)
ED50 (Mus musculus): 5 mg/kg
LD50 at 120 h [1]: 125 mg/kg

CN(C)CC1CCCc2c1[nH]c1ccc(Cl)cc21 (centres undefined)
ED50 (Mus musculus): > 30 mg/kg

Br.CCn1c2c(c3ccccc31)CCC2(C)CCN(C)C (centres undefined)
ED50 (Mus musculus): 0.75 mg/kg

CCn1c2c(c3ccccc31)CCCCC2(C)CCN(C)C.Cl (centres undefined)
ED50 (Mus musculus): 0.27 mg/kg
LD50 at 120 h [1]: 85 mg/kg

CN(C)CCC=C1c2ccccc2CCc2ccccc21 [AMITRIPTYLINE]
ED50 (Mus musculus): 4.7 mg/kg
LD50 at 120 h [1]: 94 mg/kg
ED50 (Rattus norvegicus): 37 mg/kg

CN(C)CCCN1c2ccccc2CCc2ccccc21 [IMIPRAMINE]
ED50 (Mus musculus): 6 mg/kg
ED50 (Rattus norvegicus): 22.6 mg/kg

From ChEMBL document CHEMBL3272165, “Cycloalkanoindoles. 2. 1-Alkyl-1,2,3,4-tetrahydrocarbazole-1-ethanamines and related compounds. Potential antidepressants” (J Med Chem, 1976)
